Source: PubChem (several laboratories)
Beta cell apopt = inhibitors of cytokine-induced beta cell apoptosis, primary screen, luminescence; INS-1E cytokine-induced death, ATP luminescence, 48 h; percent of positive-control rescue, neutral wells zero; protection from apoptosis, % (concentration not given with the values); 300,000 tested, 0.8% active;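 active = Every replicate reaches about 75%, or at least half do and their mean reaches it too, limit read from the data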;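 note: higher means more ATP so stronger rescue from cytokine killing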
CSC inhib = cancer stem cell viability inhibitors, primary screen, luminescence. cancer stem cell-like cells viability. inhibition, % at 7.5 µM. 300,000 tested, 1.1% active. AID 2717, 2010; in the data active = inhibition above about 75%; tested in HMLE shEcad cells
SKKanGAS inh = S. pyogenes SKKanGAS growth inhibitors in kanamycin, primary screen, streptokinase expression inhibitor project, SKKanGAS strain, BacTiter-Glo luminescence. 6 h. inhibition, % at 7.5 µM. 300,000 tested, 1.3% active;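 active = mean replicate score, as percent of positive control median, at least 50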;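 note: strain carries kanamycin resistance gene driven by streptokinase promoter and grows in 40 µg/ml kanamycin; loss of luminescence reflects streptokinase promoter inhibition or plain growth inhibition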
Lmaj promast = Leishmania major promastigote growth inhibition, primary screen; Leishmania major promastigotes, resazurin fluorescence viability; inhibition, % at 10 µM; AID 1063, 2008; 200,000 tested, 9% active; in the data active = inhibition above about 50%;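 note: promastigotes grown with compound for 44 hours at 28 °C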
Mdm2-MdmX inh = inhibitors of human Mdm2-MdmX association, primary screen, cell-based, luminescence, split luciferase, SaOS-2, uHTS. inhibition, % at 8 µM. 330,000 tested, 3% active. SaOS-2 split-luciferase Mdm2/MdmX complementation. Protein Mdm4 (Homo sapiens) + E3 ubiquitin-protein ligase Mdm2 (Homo sapiens), …. AID 485346, 2010;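 active = inhibition of at least 50% at 8 µM in the primary screen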
Target sequence (O15151 whole entry, looked up): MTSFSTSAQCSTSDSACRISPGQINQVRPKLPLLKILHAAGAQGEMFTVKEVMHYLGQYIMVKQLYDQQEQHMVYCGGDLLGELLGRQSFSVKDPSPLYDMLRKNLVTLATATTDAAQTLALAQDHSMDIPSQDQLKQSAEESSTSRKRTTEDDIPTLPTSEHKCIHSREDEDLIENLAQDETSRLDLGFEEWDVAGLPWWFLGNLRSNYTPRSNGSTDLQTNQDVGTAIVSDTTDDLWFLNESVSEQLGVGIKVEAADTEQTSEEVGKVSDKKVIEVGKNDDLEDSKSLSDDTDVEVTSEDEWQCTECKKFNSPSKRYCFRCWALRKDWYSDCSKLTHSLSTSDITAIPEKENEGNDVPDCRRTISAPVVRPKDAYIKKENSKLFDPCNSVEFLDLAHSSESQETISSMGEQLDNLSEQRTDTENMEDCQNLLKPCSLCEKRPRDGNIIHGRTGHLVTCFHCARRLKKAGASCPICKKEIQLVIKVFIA
Target sequence (Q00987 whole entry, looked up): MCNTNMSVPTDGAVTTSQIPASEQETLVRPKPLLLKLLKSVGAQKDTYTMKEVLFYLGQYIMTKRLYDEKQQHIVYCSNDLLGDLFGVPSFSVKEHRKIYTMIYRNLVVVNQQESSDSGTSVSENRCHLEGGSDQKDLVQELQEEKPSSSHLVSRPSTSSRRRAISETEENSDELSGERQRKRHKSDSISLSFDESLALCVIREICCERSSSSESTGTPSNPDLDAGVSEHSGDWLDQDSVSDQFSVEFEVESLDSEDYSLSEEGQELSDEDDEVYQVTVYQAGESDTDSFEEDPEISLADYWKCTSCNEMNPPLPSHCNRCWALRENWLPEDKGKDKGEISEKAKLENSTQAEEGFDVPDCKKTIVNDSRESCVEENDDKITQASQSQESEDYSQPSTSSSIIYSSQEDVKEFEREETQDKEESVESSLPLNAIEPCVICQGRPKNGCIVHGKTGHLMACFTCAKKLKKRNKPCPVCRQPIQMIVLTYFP
T cruzi repl = inhibitors of intracellular T. cruzi growth, primary screen, luminescence, NIH3T3 host cells; T. cruzi beta-gal in NIH3T3, 90 h; inhibition, % (test concentration not listed); 300,000 tested, 1.4% active; AID 1885, 2009;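 active = mean inhibition across valid replicates above about 55%, limit read from the data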;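 note: signal also drops with host cell toxicity which is not excluded here; higher percent means less beta-gal luminescence so fewer parasites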
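Read-out: Parasite load inhibition, % | Test system: Mouse NIH/3T3 fibroblasts infected with β-gal-expressing T. cruzi Tulahuen C4 | Amount: 5,000 cells/well | Medium: DMEM, 2% fetal bovine serum | Signal: GalScreen β-gal luminescence, detergent lysis, 60 min | Timing: 3 h attach, ≥90 h co-culture | Also added: Tulahuen C4 trypomastigotes, 5000/well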
Hits are given with their value; - = inactive; ? = inconclusive; . = not tested or not shown. In the library only some 9.4% were active in any assay of this set; here they are far more common.

SMILES	Beta cell apopt	CSC inhib	SKKanGAS inh	Lmaj promast	Mdm2-MdmX inh	T cruzi repl
COC(=O)c1ccc(-n2nnnc2SCC(=O)Nc2cc(OC)ccc2OC)cc1	-	-	-	-	-	-
COc1ccc(OCC(=O)NC(=S)Nc2ccc(N3CCOCC3)c(Cl)c2)cc1	.	-	68.0	-	-	-
NC(=O)SCC(=O)Nc1ccc(Cl)c(Cl)c1	-	-	.	98.0	-	.
O=C(CCNS(=O)(=O)c1ccc2[nH]c(=O)oc2c1)Nc1ccccc1	-	-	-	.	-	-
CCOC(=O)CC(=O)CSc1nc(C)cc(C)c1C#N	.	-	-	-	-	-
CCN1C(=O)c2cccc3c(S(=O)(=O)Nc4ccncc4)ccc1c23	.	-	-	-	-	-
CCN1CC(C)C(O)(c2ccccc2)CC1C (stereo not given)	-	-	-	79	-	-
O=S(=O)(N/N=C/c1ccc(Cl)cc1)c1ccc(Cc2ncc(C(F)(F)F)cc2Cl)s1	-	-	49.9	-	-	-
Cc1ccc(NC(=O)CSCC(=O)N2c3ccccc3CCc3ccccc32)cc1	-	-	-	66.5	-	-
CC1CCCC(C)N1CC(O)COCc1ccccc1F (stereo not given)	-	-	-	.	-	-
CCOC(=O)c1cc2c(=O)n3ccccc3nc2n(C)c1=NC(=O)c1c(-c2c(F)cccc2Cl)noc1C	-	-	-	.	-	-
CCC(C)Sc1ccc([C@H]2N[C@@](C)(C(=O)OC)[C@H]3C(=O)N(CC)C(=O)[C@@H]23)cc1OC (stereo not given in full)	-	-	.	.	-	.
Cc1ccc(S(=O)(=O)N2CCC(C(=O)OCC(=O)N3CCCC(C)C3)CC2)cc1C (stereo not given)	-	-	-	.	-	-
O=S(=O)(c1ccc2ccccc2c1)N1CCC(c2nc(-c3ccncc3)no2)CC1	-	-	-	-	-	71
CC(CC(=O)c1cccs1)CC(=O)c1cccs1	-	-	-	-	-	-
COc1ccc(OCC(O)Cn2ccnc2C)cc1 (stereo not given)	-	-	-	67	-	-
O=C(CCCCn1c(=O)c2ccccc2n(Cc2ccccc2)c1=O)NC1CCN(Cc2ccccc2)CC1	-	-	-	73	-	59
O=C(CSc1nc2c(cnn2-c2ccc(F)cc2)c(=O)[nH]1)N1N=C(c2cccs2)CC1c1ccc(F)cc1 (stereo not given)	.	.	.	51	.	.
O=C(CSc1nncn1-c1ccccc1)Nc1cccc(S(=O)(=O)N2CCCCC2)c1	-	-	-	63	-	-
O=C(COC(=O)c1ccco1)NC1CCCC1	-	-	-	.	-	-
Cc1ccc(C)c(N(CC(=O)Nc2cc(Cl)ccc2Oc2ccccc2)S(C)(=O)=O)c1	-	-	-	51.5	-	-
c1ccc(Cc2ccc(OCCN3CCOCC3)cc2)cc1	-	-	-	.	-	-
COc1ccc(CCN(C)CCC(=O)Nc2cc(C)ccc2C)cc1OC	-	-	-	-	-	-
O=C(c1ccc(COc2ccccc2Br)cc1)N1CCCCC1	-	-	-	70	-	-
CN(Cc1ccccc1)c1ccc(C(=O)O)cc1[N+](=O)[O-]	.	.	-	-	-	-
SMILES	Beta cell apopt	CSC inhib	SKKanGAS inh	Lmaj promast	Mdm2-MdmX inh	T cruzi repl
Cc1nc(SCc2nc3ccc(C(F)(F)F)cc3[nH]2)c2oc3ccccc3c2n1	-	104	.	.	-	.
O=C(Cc1ccc(Cl)c(Cl)c1)Nc1cccc(S(=O)(=O)N2CCOCC2)c1	-	-	-	55	-	-
CC(C)c1ccc(OCCCCN2CCCCC2)cc1	-	-	-	.	-	-
COC(=O)c1ccccc1NC(=S)N(Cc1ccc2c(c1)OCO2)Cc1cc2cc(OC)ccc2[nH]c1=O	-	-	-	55	-	-
CC(C)C1Nc2c(O)cc(Cl)c([N+](=O)[O-])c2C2C=CCC21 (stereo not given)	.	.	79	-	.	-
O=C(/C=C/c1ccc(F)cc1)c1cc(Br)ccc1O	-	?	-	.	-	-
CCC(c1nnc(SCC(=O)Nc2cc(S(C)(=O)=O)ccc2Cl)n1Cc1ccccc1)N(C)C (stereo not given)	-	-	-	.	-	-
COc1cccc(C(=O)Nc2nc(-c3ccncc3)cs2)c1	-	-	-	-	-	-
Nc1nc(SCC(=O)Nc2ccc(Cl)c(S(=O)(=O)N3CCOCC3)c2)n[nH]1	-	-	-	.	-	-
COC(=O)c1cc2oc3ccccc3c2n1CC(=O)Nc1ccccc1OC	-	-	-	83	-	-
CC(=O)N1CCc2c(sc(NC(=O)c3ccc4c(c3)OCCO4)c2C#N)C1	-	-	-	53.6	-	-
CCC(CC)c1nnc(NC(=O)c2cccc(S(=O)(=O)N3CCOCC3)c2)s1	-	-	.	.	-	.
O=C(/C=C/c1ccccc1)N1c2ccccc2Sc2ccc(C(F)(F)F)cc21	-	-	-	97.5	-	-
Cc1ccc(C=Nc2ccccc2C(N)=O)s1	-	77.6	-	-	-	-
C=CCN1C(=O)C(O)(CC(=O)c2ccc(OC)cc2OC)c2cc(Br)ccc21 (stereo not given)	-	-	-	74	-	-
O=C(c1ccncc1)N1N=C(c2ccc(Br)cc2)CC1c1ccccc1O (stereo not given)	-	-	-	.	-	-
O=C(N/N=C/c1ccco1)c1ccccc1OCc1ccccc1Cl	-	-	-	69.1	-	-
CC(O)CNC(=O)C1CCN(Cc2ccc(OCc3ccccc3)cc2)CC1 (stereo not given)	-	.	-	91.1	-	-
CC1CCN(C(=O)c2ccc(NS(=O)(=O)c3ccc4[nH]c(=O)[nH]c4c3)cc2)CC1	-	-	-	.	-	-
COc1cc2cccc(OC)c(=O)c2c(O)c1OC	-	-	-	-	-	-
CCCN(CCC)S(=O)(=O)c1ccc(C(=O)OCCN2C(=O)c3cccc4c(N5CCOCC5)ccc(c34)C2=O)cc1	-	-	-	-	-	-
COc1cccc(NC(=O)N2CCC(NC(=O)C(Cc3ccccc3F)NC(C)=O)CC2)c1 (stereo not given)	-	-	-	.	-	-
CCCN(CCC)C(=O)Cn1c(=O)c2sccc2n2c(=S)sc(-c3ccccc3)c12	-	.	-	-	-	-
CCOC(=O)c1cnc2ccc(OCC)cc2c1NCc1cccnc1	-	-	-	65	-	-
NNc1nc2ccccc2c(=O)n1Cc1ccccc1	-	-	-	.	-	-
OCC1(Cc2ccccc2)CCN(Cc2ccc(-c3ccco3)cc2)CC1	-	-	-	90.6	-	-
CCc1ccc(NC(=O)C2CCCN2c2nn3c(=O)cc(C)nc3s2)cc1 (stereo not given)	-	-	-	.	-	-
CCNC(=S)N/N=C(\C)c1cc2ccccc2o1	-	.	-	-	-	-
COCCNC(=O)c1cccc(OC2CCN(Cc3ccc(F)cc3OC)CC2)c1	-	-	-	.	-	-
O=C(/C=C/c1ccccc1)c1cc(Br)ccc(=O)c1O	-	93	98	77	-	-
